Series [1] deals with Escherichia coli. Kind of series: Antibacterial activity against Escherichia coli ATCC 25922 measured after 24 hrs. The series is classed as functional. Summed up:
(§1)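 Broth microdilution adapted from NCCLS. Mid-log bacteria were diluted in MHB to a final (0.5–1) × 10^5 CFU mL−1. Peptides were serially diluted in 0.2% BSA and mixed with an equal volume of cells. After 24 h at 37 °C, MIC was read at A492 as the lowest concentration inhibiting 95% of growth. At least three independent experiments, each with three technical replicates.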

For series [2], the system named is Escherichia coli. Briefly: Antibacterial activity against Escherichia coli UB1005 measured after 24 hrs. The series is classed as functional. The method, boiled down:
as §1

Series [3] relates to Staphylococcus aureus. Briefly: Antibacterial activity against methicillin-resistant Staphylococcus aureus ATCC 43300 measured after 24 hrs. Type of series: functional. Summed up: (§2)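 Broth microdilution modified from NCCLS. Mid-log bacteria at (0.5–1) × 10^5 CFU mL−1 in MHB, mixed with peptides serially diluted in 0.2% BSA. Incubated 24 h at 37 °C, read at A492. MIC taken as lowest concentration giving 95% growth inhibition. At least three independent experiments, each with three technical replicates.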

Series [4] in a line: Antibacterial activity against Salmonella pullorum ATCC 7913 measured after 24 hrs. Type of series: functional, Salmonella enterica subsp. enterica serovar Pullorum. The note with it: Salmonella enterica, ATCC 7913, 24 h. Summed up:
as §1

Series [5] concerns Staphylococcus epidermidis. Briefly: Antibacterial activity against Staphylococcus epidermidis ATCC 12228 measured after 24 hrs. Type of series: functional. Summed up:
as §1

Series [6] concerns Staphylococcus aureus. Briefly: Antibacterial activity against Staphylococcus aureus ATCC 29213 measured after 24 hrs. The series is classed as functional. Summed up: as §2
The subject of series [7] is Candida albicans. Briefly: Antifungal activity against Candida albicans cgmcc2.2086 measured after 48 hrs by broth microdilution method. Type of series: functional. Summed up:
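Modified CLSI M27-A2 microdilution. Yeast colonies were diluted in MOPS-buffered RPMI 1640 to a final (0.5–1) × 10^3 CFU mL−1 and mixed with an equal volume of peptide serially diluted in 0.2% BSA. After 48 h at 28 °C, MIC was read at A492 as the lowest concentration inhibiting 95% of growth. At least three independent experiments, each with three technical replicates.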
For orientation: In broth dilution the organism is exposed to a series of concentrations in liquid medium.

Series [8] deals with Salmonella typhimurium. Briefly: Bactericidal activity against Salmonella typhimurium ATCC 14028 incubated for 24 hrs followed by replating on agar plate and measured after overnight incubation. The series is classed as functional, Salmonella enterica subsp. enterica serovar Typhimurium. The conditions noted are these: for MBC: Salmonella enterica, ATCC 14028, 24 h, read-out: MBC>99.9. The method, boiled down:
(§3)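 Mid-log bacteria diluted in MHB to (0.5–1) × 10^5 CFU/mL and mixed 1:1 with peptide serially diluted in 0.2% BSA. After 24 h at 37 °C, 50 μL of each mixture was plated on agar and incubated overnight. MBC taken as the lowest concentration killing >99.9% of cells. At least three independent experiments, each with three technical replicates.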

Series [9] in a line: Bactericidal activity against Salmonella pullorum ATCC 7913 incubated for 24 hrs followed by replating on agar plate and measured after overnight incubation. The conditions noted are these: Salmonella enterica, ATCC 7913, 24 h; read-out: MBC>99.9. Type of series: functional, Salmonella enterica subsp. enterica serovar Pullorum. Summed up:
as §3

The subject of series [10] is Escherichia coli. Briefly: Bactericidal activity against Escherichia coli K99 incubated for 24 hrs followed by replating on agar plate and measured after overnight incubation. Type of series: functional. The conditions noted are these: for MBC: K99, 24 h, read-out: MBC>99.9. The method, boiled down:
as §3

The test system of series [11] is Salmonella typhimurium. Kind of series: Bactericidal activity against Salmonella typhimurium C7731 incubated for 24 hrs followed by replating on agar plate and measured after overnight incubation. The series is classed as functional, Salmonella enterica subsp. enterica serovar Typhimurium. The method, boiled down: as §3
The test system of series [12] is Staphylococcus aureus. Briefly: Bactericidal activity against methicillin-resistant Staphylococcus aureus ATCC 43300 incubated for 24 hrs followed by replating on agar plate and measured after overnight incubation. Type of series: functional. The method, boiled down:
(§4)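 After the 24 h, 37 °C MHB microdilution MIC assay, 50 μL from each well was plated on agar and incubated overnight. MBC taken as lowest peptide concentration killing >99.9% of cells. At least three independent experiments, each with three technical replicates.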

Series [13] concerns Staphylococcus epidermidis. Kind of series: Bactericidal activity against Staphylococcus epidermidis ATCC 12228 incubated for 24 hrs followed by replating on agar plate and measured after overnight incubation. Type of series: functional. Summed up:
as §3

The test system of series [14] is Staphylococcus aureus. Briefly: Bactericidal activity against Staphylococcus aureus ATCC 25923 incubated for 24 hrs followed by replating on agar plate and measured after overnight incubation. The note with it: for MBC: ATCC 25923, 24 h, read-out: MBC>99.9. The series is classed as functional. The method, boiled down: as §4
Series [15] relates to Staphylococcus aureus. Briefly: Bactericidal activity against Staphylococcus aureus ATCC 29213 incubated for 24 hrs followed by replating on agar plate and measured after overnight incubation. Type of series: functional. Summed up:
as §4

Series [16] concerns Escherichia coli. Kind of series: Antibacterial activity against Escherichia coli ATCC 25922 measured after 18 to 24 hrs in presence of CaCl2. The series is classed as functional.
In series [17] the test system is Escherichia coli. Kind of series: Antibacterial activity against Escherichia coli ATCC 25922 measured after 18 to 24 hrs in presence of MgCl2. Type of series: functional.
For series [18], the system named is Staphylococcus aureus. Kind of series: Antibacterial activity against Staphylococcus aureus ATCC 29213 measured after 18 to 24 hrs in presence of NaCl. Type of series: functional.
For series [19], the system named is Staphylococcus aureus. Kind of series: Antibacterial activity against Staphylococcus aureus ATCC 29213 measured after 18 to 24 hrs in presence of CaCl2. Type of series: functional.
In series [20] the test system is Candida albicans. Briefly: Antifungal activity against Candida albicans cgmcc2.2086 measured after 48 hrs in presence of MgCl by broth microdilution method. The series is classed as functional.
A short description of series [21]: Cytotoxicity against mouse RAW264.7 cells assessed as cell viability at 2 to 64 uM measured after 18 to 24 hrs by MTT assay relative to control. The series is classed as cell-based. The note with it: RAW264.7 cells, read-out: Activity. The method, boiled down:
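MTT assay: RAW264.7 cells seeded at 1.0–2.0×10^4 per well and exposed to peptide (2–64 µM) for 18–24 h at 37 °C in 5% CO2. MTT (0.5 mg/mL) added for 4 h, formazan dissolved in DMSO, read at 570 nm. At least three independent experiments with triplicate wells.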
(In general: Tetrazolium assays rely on reduction of a dye to a coloured formazan, in cell work by metabolically active cells.)

The nature of series [22]: Therapeutic index, ratio of MHC10 for hemolytic activity in human RBC to MIC95 against methicillin-resistant Staphylococcus aureus ATCC 43300. Type of series: toxicity. The conditions noted are these: human red blood cells (erythrocytes), read-out: TI. Summed up: (§5)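 Therapeutic index = MHC divided by MIC. MHC is the lowest concentration giving >10% lysis of human RBC (1 h, 37 °C, 1-128 µM, A576). MIC is 95% growth inhibition by broth microdilution: bacteria in MHB 24 h at 37 °C; Candida in MOPS-buffered RPMI 1640 at (0.5–1) × 10^3 CFU mL−1, 48 h at 28 °C.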

Series [23] in a line: Therapeutic index, ratio of MHC10 for hemolytic activity in human RBC to MIC95 against Staphylococcus epidermidis ATCC 12228. Type of series: toxicity. The note with it: human red blood cells (erythrocytes), read-out: TI. Summed up: as §5
A short description of series [24]: Therapeutic index, ratio of MHC10 for hemolytic activity in human RBC to MIC95 against Staphylococcus aureus ATCC 29213. Type of series: toxicity. The note with it: human red blood cells (erythrocytes), read-out: TI. Summed up: as §5
Series [25] is described as follows: Therapeutic index, ratio of MHC10 for hemolytic activity in human RBC to MIC95 against Candida tropicalis cgmcc2.1975. Type of series: toxicity. The note with it: human red blood cells (erythrocytes), read-out: TI. The method, boiled down: as §5
[26] abbreviates: Salmonella enterica subsp. enterica serovar Typhimurium.

Converted amounts (≈) assume the structure as drawn. Where a SMILES comes first, the peptide text is derived from it.

The MBC is the lowest tested concentration that kills the bacteria rather than only halting them. With `CC(C)(O/N=C(\C(=O)N[C@@H]1C(=O)N2C(C(=O)[O-])=C(C[n+]3ccccc3)CS[C@H]12)c1csc(N)n1)C(=O)O` [CEFTAZIDIME], the MIC95 with Escherichia coli [1] (ATCC 25922, 24 h) stood at 2 µM (≈ 1.09 µg/mL); with Escherichia coli [2] (UB1005, 24 h), 1 µM (≈ 0.547 µg/mL); in the series on Staphylococcus aureus [3] (ATCC 43300, 24 h), 16 µM (≈ 8.75 µg/mL); in series [4] it was 1 µM (≈ 0.547 µg/mL); in series [5] (ATCC 12228, 24 h), 16 µM (≈ 8.75 µg/mL); with Staphylococcus aureus [6] (ATCC 29213, 24 h), 16 µM (≈ 8.75 µg/mL). The MIC95 in the series on Candida albicans [7] (cgmcc2.2086, 48 h) was greater than 128 µM; in the series on Escherichia coli [16], 2 µM; in the series on Escherichia coli [17], 2 µM; with Staphylococcus aureus [18], 16 µM; in the series with Staphylococcus aureus [19], 32 µM; in the series with Candida albicans [20] (cgmcc2.2086, 48 h), greater than 128 µM. Besides, the MBC in the series with Salmonella typhimurium [8] was found to be 1 µM (≈ 0.547 µg/mL); in [9], 2 µM (≈ 1.09 µg/mL); in the series with Escherichia coli [10] it was 1 µM (≈ 0.547 µg/mL); in the series with Salmonella typhimurium [11] (Salmonella enterica, C7731, 24 h, read-out: MBC>99.9), 1 µM (≈ 0.547 µg/mL); in the series on Staphylococcus aureus [12] (ATCC 43300, 24 h, read-out: MBC>99.9), 32 µM (≈ 17.5 µg/mL); in series [13] (ATCC 12228, 24 h, read-out: MBC>99.9) it was 32 µM (≈ 17.5 µg/mL). The MBC in the series with Staphylococcus aureus [14] turned out to be 32 µM (≈ 17.5 µg/mL); with Staphylococcus aureus [15] (ATCC 29213, 24 h, read-out: MBC>99.9) it was 16 µM (≈ 8.75 µg/mL).
On to `CC[C@H](C)[C@H](NC(=O)[C@H](CCCCN)NC(=O)[C@H](C)NC(=O)[C@H](C)N)C(=O)N[C@H](C(=O)N[C@@H](CC(C)C)C(=O)N[C@@H](CC(N)=O)C(=O)N1CCC[C@H]1C(=O)N[C@@H](CCCCN)C(=O)N[C@@H](Cc1ccccc1)C(=O)N[C@@H](CCCNC(=N)N)C(=O)N[C@@H](CS)C(=O)N[C@@H](CCCCN)C(=O)N[C@@H](C)C(=O)N[C@@H](C)C(=O)N[C@@H](Cc1ccccc1)C(=O)N[C@@H](CS)C(N)=O)[C@@H](C)CC` (H-AAKIILNPKFRCKAAFC-NH2), for which, in [21], the viability at up to 64 µM lay in the range of 90 to 100%. Besides, the MIC95 with Escherichia coli [1] (ATCC 25922, 24 h) is 32 µM (≈ 60.6 µg/mL); against Escherichia coli [2] (UB1005, 24 h), 64 µM (≈ 121 µg/mL); against Staphylococcus aureus [3] (ATCC 43300, 24 h), greater than 128 µM; in series [4] it was 64 µM (≈ 121 µg/mL); in series [5] (ATCC 12228, 24 h), greater than 128 µM; in the series with Staphylococcus aureus [6] (ATCC 29213, 24 h), greater than 128 µM. In addition, the MIC95 in the series with Candida albicans [7] (cgmcc2.2086, 48 h) was greater than 128 µM; in the series with Escherichia coli [16] it was greater than 128 µM; with Escherichia coli [17] it was 64 µM; with Staphylococcus aureus [18] it was greater than 128 µM; with Staphylococcus aureus [19], greater than 128 µM; in the series on Candida albicans [20] (cgmcc2.2086, 48 h), greater than 128 µM. The MBC in the series with Salmonella typhimurium [8] is 128 µM (≈ 242 µg/mL); in series [9], greater than 128 µM; with Escherichia coli [10], 64 µM (≈ 121 µg/mL); in the series on Staphylococcus aureus [14] it was greater than 128 µM. Also, the selectivity ratio in series [22] was found to be 0.3; in series [23], 0.3; in series [24], 0.3; in series [25] it was 0.25.
As to POLYMYXIN B, the MIC95 with Escherichia coli [1] was determined as 2 µM; against Escherichia coli [2] it was 1 µM; against Staphylococcus aureus [3], 64 µM; in [5], 32 µM; in the series on Staphylococcus aureus [6], 32 µM; against Candida albicans [7] it was 32 µM. Besides, the MIC95 is 16 µM in the series on Escherichia coli [16]; 1 µM in the series with Escherichia coli [17]; 64 µM in the series with Staphylococcus aureus [18]; 64 µM in the series on Staphylococcus aureus [19]; 32 µM with Candida albicans [20]. Moreover, the MBC>99.9 against Salmonella typhimurium [8] (setting [26]) is 2 µM; in the series with Escherichia coli [10], 1 µM; with Salmonella typhimurium [11] (setting [26]), 4 µM; against Staphylococcus aureus [12] it was 128 µM; in [13], 64 µM; with Staphylococcus aureus [14], greater than 128 µM. This compound also yielded an MBC>99.9 in the series on Staphylococcus aureus [15] of 64 µM.

(Values after ChEMBL document CHEMBL4350958, “Rational Design of Short Peptide Variants by Using Kunitzin-RE, an Amphibian-Derived Bioactivity Peptide, for Acquired Potent Broad-Spectrum Antimicrobial and Improved Therapeutic Potential of Commensalism Coinfection of Pathogens” (J Med Chem, 2019).)
